# Source: ChEMBL document CHEMBL3860041, “Synthesis, biological evaluation and molecular modeling study of some new methoxylated 2-benzylthio-quinazoline-4(3H)-ones as nonclassical antifolates” (Bioorg Med Chem Lett, 2016)
# pIC50: −log10 of the molar value.
# What was measured:
# [1] = tested on: Cancer cell lines; test: Potency index, ratio of 5-fluorouracil GI50 to compound GI50 for human CNS cancer cells; assay type: functional
# Summary of the method: (§1)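 GI50 for each cell line came from NCI panel testing over a 5-log dose range, with 5-fluorouracil tested alongside as the reference drug. The index relates the 5-fluorouracil GI50 to the compound GI50 within each tumour subpanel.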
# [2] = Growth inhibition of human Caki1 cells at 10 uM after 48 hrs by SRB assay relative to control; assay type: functional; details: CAKI-1, 48 h, read-out: GI
# Summary of the method: (§2)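 NCI 60-cell-line panel, nine tumor subpanels; compounds tested at a single dose of 10 μM in the primary screen.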
# [3] = Growth inhibition of human RXF393 cells at 10 uM after 48 hrs by SRB assay relative to control; assay type: functional; details: RXF 393, 48 h, read-out: GI; summary of the method: as §2
# [4] = tested on: Cancer cell lines; test: Potency index, ratio of 5-fluorouracil GI50 to compound GI50 for human non-small cell lung cancer cells; assay type: functional; summary of the method: as §1
# [5] = tested on: Melanoma cell; test: Potency index, ratio of 5-fluorouracil GI50 to compound GI50 for human melanoma cells; assay type: functional; summary of the method: as §1
# [6] = Growth inhibition of human UO31 cells at 10 uM after 48 hrs by SRB assay relative to control; assay type: functional; details: UO-31, 48 h, read-out: GI
# Summary of the method: (§3)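 Primary screen across the full NCI 60 human tumour cell line panel, which covers nine tumour subpanels. A single dose of 10 μM was applied to each line, and growth was recorded for each cell line.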
# [7] = Growth inhibition of human COLO205 cells at 10 uM after 48 hrs by SRB assay relative to control; assay type: functional; details: COLO 205, 48 h, read-out: GI; summary of the method: as §2
# [8] = Growth inhibition of human 786-0 cells at 10 uM after 48 hrs by SRB assay relative to control; assay type: functional; details: 786-0, 48 h, read-out: GI; summary of the method: as §2
# [9] = Growth inhibition of human HT-29 cells at 10 uM after 48 hrs by SRB assay relative to control; assay type: functional; details: HT-29, 48 h, read-out: GI; summary of the method: as §2
# [10] = Growth inhibition of human M14 cells at 10 uM after 48 hrs by SRB assay relative to control; assay type: functional; details: M14, 48 h, read-out: GI; summary of the method: as §2
# [11] = biological target: T1, Dihydrofolate reductase (Bos taurus, UniProt P00376); test: Inhibition of bovine liver DHFR preincubated for 2 mins followed by addition of FH2 as substrate and NADPH
# T1 sequence (P00376 whole entry): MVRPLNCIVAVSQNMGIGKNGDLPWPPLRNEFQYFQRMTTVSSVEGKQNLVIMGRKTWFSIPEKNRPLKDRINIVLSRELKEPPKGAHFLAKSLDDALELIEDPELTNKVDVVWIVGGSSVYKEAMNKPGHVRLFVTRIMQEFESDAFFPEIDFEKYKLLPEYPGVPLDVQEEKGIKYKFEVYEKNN
# [12] = Growth inhibition of human HCC2998 cells at 10 uM after 48 hrs by SRB assay relative to control; assay type: functional; details: HCC 2998, 48 h, read-out: GI; summary of the method: as §2
# [13] = Growth inhibition of human UACC62 cells at 10 uM after 48 hrs by SRB assay relative to control; assay type: functional; details: UACC-62, 48 h, read-out: GI; summary of the method: as §3
# [14] = Growth inhibition of human SW620 cells at 10 uM after 48 hrs by SRB assay relative to control; assay type: functional; details: SW-620, 48 h, read-out: GI; summary of the method: as §3
# [15] = Growth inhibition of human OVCAR3 cells at 10 uM after 48 hrs by SRB assay relative to control; assay type: functional; details: OVCAR-3, 48 h, read-out: GI; summary of the method: as §2
# [16] = tested on: Cancer cell lines; test: Potency index, ratio of 5-fluorouracil GI50 to compound GI50 for human renal cancer cells; assay type: functional; summary of the method: as §1
# [17] = Growth inhibition of human ACHN cells at 10 uM after 48 hrs by SRB assay relative to control; assay type: functional; details: read-out: GI; summary of the method: as §2
# [18] = Growth inhibition of human NCI-322M cells at 10 uM after 48 hrs by SRB assay relative to control; assay type: functional; details: read-out: GI; summary of the method: as §2
# [19] = Growth inhibition of human SF539 cells at 10 uM after 48 hrs by SRB assay relative to control; assay type: functional; details: SF-539, 48 h, read-out: GI; summary of the method: as §2
# [20] = Growth inhibition of human A549 cells at 10 uM after 48 hrs by SRB assay relative to control; assay type: functional; details: A549, 48 h, read-out: GI; summary of the method: as §2
# [21] = Growth inhibition of human PC3 cells at 10 uM after 48 hrs by SRB assay relative to control; assay type: functional; details: PC-3, 48 h, read-out: GI; summary of the method: as §2
# [22] = Growth inhibition of human LOXIMVI cells at 10 uM after 48 hrs by SRB assay relative to control; assay type: functional; details: LOX IMVI, read-out: GI; summary of the method: as §2
# [23] = Growth inhibition of human SN12C cells at 10 uM after 48 hrs by SRB assay relative to control; assay type: functional; details: read-out: GI; summary of the method: as §3
# [24] = Growth inhibition of human SKOV3 cells at 10 uM after 48 hrs by SRB assay relative to control; assay type: functional; details: SK-OV-3, 48 h, read-out: GI; summary of the method: as §3
# [25] = Growth inhibition of human NCI/ADR-RES cells at 10 uM after 48 hrs by SRB assay relative to control; assay type: functional; details: read-out: GI; summary of the method: as §2
# [26] = Growth inhibition of human SK-MEL-5 cells at 10 uM after 48 hrs by SRB assay relative to control; assay type: functional; details: SK-MEL-5, 48 h, read-out: GI; summary of the method: as §3
# [27] = Growth inhibition of human colon cancer cells after 48 hrs by SRB assay; assay type: functional; details: Cancer cell lines
# Summary of the method: (§4)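 Follow-up NCI panel testing over a 5-log dose range for each cell line. GI50, TGI and LC50 were monitored, with 5-fluorouracil run as the positive control. Values are grouped by tumour subpanel.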
# [28] = Growth inhibition of human KM12 cells at 10 uM after 48 hrs by SRB assay relative to control; assay type: functional; details: KM12, 48 h, read-out: GI; summary of the method: as §2
# [29] = Growth inhibition of human MALME-3M cells at 10 uM after 48 hrs by SRB assay relative to control; assay type: functional; details: read-out: GI; summary of the method: as §2
# [30] = Growth inhibition of human IGROV1 cells at 10 uM after 48 hrs by SRB assay relative to control; assay type: functional; details: IGROV-1, 48 h, read-out: GI; summary of the method: as §2
# [31] = Growth inhibition of human breast cancer cells after 48 hrs by SRB assay; assay type: functional; details: Cancer cell lines; summary of the method: as §4
# [32] = tested on: Cancer cell lines; test: Potency index, ratio of 5-fluorouracil GI50 to compound GI50 for human ovarian cancer cells; assay type: functional; summary of the method: as §1
# [33] = Growth inhibition of human T47D cells at 10 uM after 48 hrs by SRB assay relative to control; assay type: functional; details: read-out: GI; summary of the method: as §3
# [34] = Growth inhibition of human prostate cancer cells after 48 hrs by SRB assay; assay type: functional; details: Cancer cell lines; summary of the method: as §4
# [35] = Growth inhibition of human OVCAR4 cells at 10 uM after 48 hrs by SRB assay relative to control; assay type: functional; details: OVCAR-4, 48 h, read-out: GI; summary of the method: as §2
# [36] = Growth inhibition of human MCF7 cells at 10 uM after 48 hrs by SRB assay relative to control; assay type: functional; details: MCF7, 48 h, read-out: GI; summary of the method: as §2
# [37] = Growth inhibition of human Hs 578T cells at 10 uM after 48 hrs by SRB assay relative to control; assay type: functional; details: read-out: GI; summary of the method: as §2
smiles,measurement,setting,value
COc1ccc(-n2c(SCc3cc(OC)c(OC)c(OC)c3)nc3ccc(C)cc3c2=O)cc1,RatioGI50,[1],2 - 10
same,inhibition of growth at 10 µM,[2],45.8%
same,inhibition of growth at 10 µM,[3],47.2%
same,RatioGI50,[4],2 - 10
same,RatioGI50,[5],2 - 10
same,inhibition of growth at 10 µM,[6],52.8%
same,inhibition of growth at 10 µM,[7],67.3%
same,inhibition of growth at 10 µM,[8],15.9%
same,inhibition of growth at 10 µM,[9],78.1%
same,inhibition of growth at 10 µM,[10],46.2%
same,pIC50,[11],5.00
same,inhibition of growth at 10 µM,[12],24.3%
same,inhibition of growth at 10 µM,[13],43.3%
same,inhibition of growth at 10 µM,[14],50.7%
same,inhibition of growth at 10 µM,[15],40.1%
same,RatioGI50,[16],2 - 10
same,inhibition of growth at 10 µM,[17],33.3%
same,inhibition of growth at 10 µM,[18],19.7%
same,inhibition of growth at 10 µM,[19],22.3%
same,inhibition of growth at 10 µM,[20],49%
same,inhibition of growth at 10 µM,[21],25%
same,inhibition of growth at 10 µM,[22],37%
same,inhibition of growth at 10 µM,[23],17.8%
same,inhibition of growth at 10 µM,[24],26.3%
same,inhibition of growth at 10 µM,[25],54.2%
same,inhibition of growth at 10 µM,[26],45.2%
same,GI50,[27],18.2 µM
same,LC50,[27],> 100 µM
same,TGI,[27],> 100 µM
same,inhibition of growth at 10 µM,[28],64.7%
same,inhibition of growth at 10 µM,[29],40.4%
same,inhibition of growth at 10 µM,[30],38%
same,GI50,[31],5.3 µM
same,LC50,[31],> 100 µM
same,TGI,[31],91.4 µM
same,RatioGI50,[32],2 - 10
same,inhibition of growth at 10 µM,[33],32.2%
same,GI50,[34],52.8 µM
same,LC50 (concentration killing 50% of cells),[34],> 100 µM
same,TGI,[34],> 100 µM
same,inhibition of growth at 10 µM,[35],32.8%
same,inhibition of growth at 10 µM,[36],75.2%
same,inhibition of growth at 10 µM,[37],22.3%
COc1ccccc1-n1c(SCc2cc(OC)c(OC)c(OC)c2)nc2ccc(Cl)cc2c1=O,RatioGI50,[1],2 - 10
same,inhibition of growth at 10 µM,[2],57.4%
same,inhibition of growth at 10 µM,[3],38.5%
same,RatioGI50,[4],2 - 10
same,RatioGI50,[5],2 - 10
same,inhibition of growth at 10 µM,[6],57.4%
same,inhibition of growth at 10 µM,[7],72%
same,inhibition of growth at 10 µM,[8],49%
same,inhibition of growth at 10 µM,[9],92.3%
same,inhibition of growth at 10 µM,[10],84.1%
same,pIC50,[11],7.00
same,inhibition of growth at 10 µM,[12],43.2%
same,inhibition of growth at 10 µM,[13],65.7%
same,inhibition of growth at 10 µM,[14],83.2%
same,inhibition of growth at 10 µM,[15],99.5%
same,RatioGI50,[16],2 - 10
same,inhibition of growth at 10 µM,[17],55.8%
same,inhibition of growth at 10 µM,[18],44.9%
same,inhibition of growth at 10 µM,[19],35.5%
same,inhibition of growth at 10 µM,[20],68.9%
same,inhibition of growth at 10 µM,[21],80.4%
same,inhibition of growth at 10 µM,[22],66.8%
same,inhibition of growth at 10 µM,[23],29.7%
same,inhibition of growth at 10 µM,[24],40.6%
same,inhibition of growth at 10 µM,[25],79.8%
same,inhibition of growth at 10 µM,[26],72.3%
same,GI50,[27],3.1 µM
same,LC50,[27],> 100 µM
same,TGI,[27],> 100 µM
same,inhibition of growth at 10 µM,[28],83.6%
same,inhibition of growth at 10 µM,[29],67.1%
same,inhibition of growth at 10 µM,[30],52.3%
same,GI50,[31],3.5 µM
same,LC50,[31],> 100 µM
same,TGI,[31],84.8 µM
same,RatioGI50,[32],2 - 10
same,inhibition of growth at 10 µM,[33],56.1%
same,GI50,[34],5.9 µM
same,LC50 (concentration killing 50% of cells),[34],> 100 µM
same,TGI,[34],> 100 µM
same,inhibition of growth at 10 µM,[35],37%
same,inhibition of growth at 10 µM,[36],84.4%
same,inhibition of growth at 10 µM,[37],60.4%
